Activity calls are given as the source filed them. The calls are words filed in the database; no cut-off is given here.
Columns and labels:
[1] = biological target: T1, Peroxisome proliferator-activated receptor delta (Homo sapiens) (UniProt Q03181); experiment: Activation of PPARdelta (unknown origin) by receptor-CBP cofactor complex formation assay
T1 sequence (whole entry): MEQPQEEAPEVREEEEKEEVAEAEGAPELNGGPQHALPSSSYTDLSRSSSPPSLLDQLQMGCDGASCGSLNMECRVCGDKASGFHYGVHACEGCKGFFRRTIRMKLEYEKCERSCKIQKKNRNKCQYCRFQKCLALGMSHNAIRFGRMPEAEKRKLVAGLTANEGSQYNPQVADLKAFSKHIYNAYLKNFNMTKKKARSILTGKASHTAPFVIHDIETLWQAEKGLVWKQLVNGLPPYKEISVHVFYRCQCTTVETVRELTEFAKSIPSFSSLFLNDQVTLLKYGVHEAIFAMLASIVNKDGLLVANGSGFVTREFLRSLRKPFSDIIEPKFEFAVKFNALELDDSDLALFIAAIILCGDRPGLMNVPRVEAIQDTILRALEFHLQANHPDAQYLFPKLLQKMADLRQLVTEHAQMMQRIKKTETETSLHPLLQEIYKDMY
Summary of the method: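 Cell-free cofactor recruitment ELISA: ligand-dependent binding of PPAR isotypes to CBP, detected by HRP-conjugated anti-PPAR antibody at OD450. Full agonists GW7647 (α), GW1929 (γ), GW501516 (δ) define 100%, vehicle 0%; efficacy as maximum B/Bmax% and potency as EC50.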

[2] = biological target: T2, Peroxisome proliferator-activated receptor delta (Mus musculus) (UniProt P35396); experiment: Activation of PPARdelta in mouse C2C12 cells assessed as induction of CPT1A mRNA expression at 10 uM after 24 hrs in presence of GW501516 by quantitative RT-PCR analysis; assay type: cell-based
T2 sequence (whole entry): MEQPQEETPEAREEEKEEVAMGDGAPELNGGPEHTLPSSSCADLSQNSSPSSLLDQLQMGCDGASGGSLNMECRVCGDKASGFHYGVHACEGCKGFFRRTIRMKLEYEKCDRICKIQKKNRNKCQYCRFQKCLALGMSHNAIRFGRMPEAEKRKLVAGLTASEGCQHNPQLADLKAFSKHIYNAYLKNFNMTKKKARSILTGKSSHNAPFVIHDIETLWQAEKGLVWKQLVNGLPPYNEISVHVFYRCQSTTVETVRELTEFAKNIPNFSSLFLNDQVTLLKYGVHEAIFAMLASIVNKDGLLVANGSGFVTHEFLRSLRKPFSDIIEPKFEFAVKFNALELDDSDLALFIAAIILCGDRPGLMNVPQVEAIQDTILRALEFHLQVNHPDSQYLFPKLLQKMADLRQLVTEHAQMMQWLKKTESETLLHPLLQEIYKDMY
Summary of the method: (§1)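 Differentiated C2C12 myotubes (2% horse serum, 5 days) exposed 24 h with or without PPARδ agonist GW501516 (1 μM). mRNA quantified by SYBR green real-time RT-PCR, normalized to β-actin by delta-delta Ct, and expressed as fold induction vs vehicle; means ± SD of four determinants from one of two independent experiments; one-way ANOVA with Bonferroni.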

RAW264.7 [3] = experiment: Activation of RXR/LXR heterodimer in mouse RAW264.7 cells assessed as increase in ABCA1 protein level at 10 uM after 24 hrs in presence of T0901317 by Western blotting analysis; assay type: cell-based
Homo sapiens [4] = organism: Homo sapiens; experiment: Activation of PPARgamma/RXR heterodimer in human hepatoma cells assessed as increase in ANGPTL4 mRNA level at 10 uM by quantitative RT-PCR analysis; assay type: cell-based
Summary of the method: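 HLE human hepatoma cells (DMEM, 10% FBS, 37 °C, 5% CO2) treated with or without rosiglitazone; ANGPTL4 mRNA by SYBR green qRT-PCR, β-actin-normalized delta-delta Ct, fold vs vehicle; means ± SD of three determinants, representative of three experiments.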

RAW264.7 [5] = experiment: Activation of RXR/LXR heterodimer in mouse RAW264.7 cells assessed as potentiation of T0901317-induced increase in ABCA1 mRNA level at 10 uM by quantitative RT-PCR analysis; assay type: cell-based
Summary of the method: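 RAW264.7 macrophages in DMEM/10% FBS, exposed 24 h with or without LXR agonist T0901317; ABCA1 mRNA by SYBR green qRT-PCR, β-actin-normalized, fold vs vehicle; means ± SD of three determinants, one of three independent experiments; one-way ANOVA, Bonferroni.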

[6] = Activation of LXR in mouse C2C12 cells assessed as induction of SREBP1 mRNA expression at 10 uM after 24 hrs in presence of T0901317 by quantitative RT-PCR analysis; assay type: cell-based
Summary of the method: (§2)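 C2C12 myoblasts grown in DMEM/10% FBS, differentiated at confluence in 2% horse serum, medium changed every other day for 5 days; myotubes treated 24 h with or without T0901317 (1 μM). Total RNA, DNase-treated, oligo(dT) RT from 0.5 μg, SYBR green qPCR; normalized to β-actin (delta-delta Ct), fold over vehicle; mean ± SD of four determinants, one of two experiments.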

[7] = biological target: T2, Peroxisome proliferator-activated receptor delta (Mus musculus); experiment: Activation of PPARdelta in mouse C2C12 cells assessed as induction of ANGPTL4 mRNA expression at 10 uM after 24 hrs by quantitative RT-PCR analysis; assay type: cell-based; summary of the method: as §1
F9 = experiment: Activation of RAR/RXR heterodimer in mouse F9 cells assessed as increase in CYP26A1 mRNA level at 10 uM by quantitative RT-PCR analysis in presence of atRA; assay type: cell-based
Summary of the method: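 F9 teratocarcinoma cells on 0.2% gelatin-coated dishes in DMEM/10% FBS; 24 h exposure with or without atRA (0.1 μM). CYP26A1 mRNA by qRT-PCR normalized to β-actin, fold vs vehicle; means ± SD of three determinants, one of three experiments; ANOVA/Bonferroni.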

Homo sapiens [8] = organism: Homo sapiens; experiment: Activation of RXR/VDR heterodimer in human hepatoma cells assessed as increase in CYP24A1 mRNA level at 10 uM in presence of VDR agonist calcitriol by quantitative RT-PCR analysis; assay type: cell-based
Summary of the method: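 HLE hepatoma cells treated 24 h with or without VD3 (0.1 μM); CYP24A1 mRNA by SYBR green qRT-PCR normalized to β-actin (delta-delta Ct), fold over vehicle; means ± SD of three determinants, representative of three experiments.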

[9] = Activation of LXR in mouse C2C12 cells assessed as induction of FAS mRNA expression at 10 uM after 24 hrs by quantitative RT-PCR analysis; assay type: cell-based; summary of the method: as §2

- Activity [1]: inactive
- Activity [2]: Active
- Activity [7]: Active
Structure (SMILES): CC(C)=CCc1cc([C@@H]2CC(=O)c3ccc(O)c(CC=C(C)C)c3O2)cc2c1OC(C(C)(C)O)C2 (stereo not given in full)
- Activity (RAW264.7 [3]): Active
- Activity (Homo sapiens [4]): Active
- Activity (RAW264.7 [5]): Active
- Activity [6]: inactive
- Activity (F9): Active
- Activity (Homo sapiens [8]): inactive
- Activity [9]: inactive
